Rad51 HR inh – Rad51 (human) homologous recombination inhibition. Q06609. hRad51 DNA strand exchange, fluorescence dequenching. inhibition, % at 10 µM. actives 0.085% (n = 200,000);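 active = inhibition above 40% at the single screening dose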
Target sequence (Q06609 whole entry, looked up): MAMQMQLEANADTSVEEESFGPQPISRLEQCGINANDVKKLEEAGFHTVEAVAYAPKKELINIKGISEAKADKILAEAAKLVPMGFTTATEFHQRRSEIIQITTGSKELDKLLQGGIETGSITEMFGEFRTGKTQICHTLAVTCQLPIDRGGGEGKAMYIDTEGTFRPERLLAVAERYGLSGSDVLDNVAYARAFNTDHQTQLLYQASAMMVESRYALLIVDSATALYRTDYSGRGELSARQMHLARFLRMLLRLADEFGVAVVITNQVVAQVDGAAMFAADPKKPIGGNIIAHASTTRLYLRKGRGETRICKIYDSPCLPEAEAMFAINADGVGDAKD
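System: hRad51 filaments on single-stranded DNA; reagent: Fluorescein- and BHQ1-tagged 47-mer duplex; compound dosing: one concentration, 10 µM final; timing: filaments 15 min 37 °C, then compound 30 min; measured by: fluorescein emission 520 nm, excitation 485 nm; benchmarks: per-plate controls and blanks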
PKD1 inh – PKD1 (human) kinase inhibition | Q15139 | inhibition, % (concentration not given with the values) | PKD1 kinase fluorescence polarization assay | actives 0.056% (n = 200,000)
Lmaj promast – reduces viability of Leishmania major promastigotes; actives 9% (n = 200,000); resazurin fluorescence viability; inhibition, % at 10 µM;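 note: promastigotes grown with compound for 44 hours at 28 °C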
CHOP inh – blocks CHOP induction under ER stress | CHO-K1 CHOP-promoter luciferase, tunicamycin-induced, 15-18 h | inhibition, % at 10 µM | actives 3.8% (n = 220,000);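 active = compounds that reduced the stress-induced luciferase reporter signal by more than about 70% of percent inhibition, limit read from the data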
Wee1 degr inh – human Wee1 degradation inhibition, primary screen | P30291 | reporter increase, % at 5 µM | HeLa Luc-Wee1K328M stability, luciferase luminescence; 100% = proteasome inhibitor MG132 effect | actives 1.2% (n = 220,000);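 active = activation above the mean of all tested compounds plus 3 SD, set per screening run, cut at about 8.8% in these data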;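 note: cells exposed to compound for 20 h before luminescence read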
Arbovirus inh – arbovirus infection inhibition | AID 1251 | arbovirus infection cell-based antiviral screen | inhibition, % at 10 µM | actives 0.37% (n = 200,000); in the data active = inhibition above about 30%
Numbers stand for hits. Rows were chosen to be rich in hits. Some 12% of all compounds tested hit in one or more screens of this group. Cut-off read from the data, not from the text of the source, unless noted: active = inhibition above about 50%; inactive = the rest.

CC(C)c1cc(N2CCN(C(=O)c3ccco3)CC2)n2c(nc3ccccc32)c1C#N was read as Rad51 HR inh inactive, PKD1 inh inactive, Lmaj promast 52, CHOP inh inactive, Wee1 degr inh inactive and Arbovirus inh inactive.
Screening O=C(Nc1ccc(Cl)c(Cl)c1)c1cccc(S(=O)(=O)NCc2cccnc2)c1 returned Rad51 HR inh inactive, PKD1 inh inactive, Lmaj promast inactive, CHOP inh inactive, Wee1 degr inh inactive and Arbovirus inh inactive.
`Cc1nc(-c2ccc(S(=O)(=O)Oc3ccc(Cl)cc3Cl)s2)cs1` gave Rad51 HR inh inactive, CHOP inh inactive and Wee1 degr inh inactive.
For CCC(C)(C)NC(=O)C(c1ccccn1)N(C(=O)c1csnn1)c1ccc(C)cc1 (stereo not drawn) the results were Rad51 HR inh inactive, PKD1 inh inactive, Lmaj promast inactive, CHOP inh inactive, Wee1 degr inh inactive and Arbovirus inh inactive.
`Cc1cccc(-c2csc(N)c2C(=O)OC(C)C)c1` gave Rad51 HR inh inactive, PKD1 inh inactive, Lmaj promast inactive, CHOP inh 74, Wee1 degr inh inactive and Arbovirus inh inactive.
`CCCn1c(N)nc2ccccc21` gave Rad51 HR inh inactive, PKD1 inh inactive, Lmaj promast inactive, CHOP inh inactive, Wee1 degr inh inactive and Arbovirus inh inactive.
`Cc1ccc(S(=O)(=O)NC(C(=O)N2CCOCCOCCOCC2)c2ccccc2)cc1` (stereo not drawn) gave Rad51 HR inh inactive, PKD1 inh inactive, Lmaj promast inactive, CHOP inh inactive, Wee1 degr inh inactive and Arbovirus inh inactive.
For CCOC(=O)c1ccc2c(c1)nc(-c1ccc(F)cc1)c1nccn12 the results were Rad51 HR inh inactive, PKD1 inh inactive, Lmaj promast inactive, CHOP inh inactive, Wee1 degr inh inactive and Arbovirus inh inactive.
For C=CC#CC1(O)CC(C)N(C)CC1C (stereo not drawn) the results were Rad51 HR inh inactive, PKD1 inh inactive, Lmaj promast inactive, CHOP inh inactive, Wee1 degr inh inactive and Arbovirus inh inactive.
For Cc1cc2ncn(/N=C/c3ccc([N+](=O)[O-])o3)c2cc1C the results were Rad51 HR inh inactive, PKD1 inh inactive, Lmaj promast 99, CHOP inh inactive, Wee1 degr inh inactive and Arbovirus inh inactive.
For COC(=O)c1[nH]c2ccc(F)cc2c1NS(=O)(=O)c1ccc(OC)cc1OC the results were Rad51 HR inh inactive, PKD1 inh inactive, Lmaj promast 97.0, CHOP inh inactive, Wee1 degr inh inactive and Arbovirus inh inactive.
Screening O=C1CC(c2cccs2)c2ccc3ccccc3c2N1 (stereo not drawn) returned Rad51 HR inh inactive, PKD1 inh inactive, Lmaj promast inactive, CHOP inh inactive, Wee1 degr inh inactive and Arbovirus inh inactive.
COc1ccc2nc3c(cc2c1)c(NC(=O)c1cccs1)nn3CC(C)C was read as PKD1 inh inactive, Lmaj promast 83.7, CHOP inh inactive, Wee1 degr inh inactive and Arbovirus inh inactive.
Cc1ccc(CNC(=O)c2ccc([N+](=O)[O-])o2)cc1 was read as Rad51 HR inh inactive, PKD1 inh inactive, Lmaj promast 75.9, CHOP inh inactive, Wee1 degr inh inactive and Arbovirus inh inactive.
CCOc1ccccc1N(C(=O)Nc1ccc(Cl)cc1)C1=NCCS1 was read as Rad51 HR inh inactive, PKD1 inh inactive, Lmaj promast inactive, CHOP inh inactive, Wee1 degr inh inactive and Arbovirus inh inactive.
Screening CCN1CCCC1CNCc1cccc(OC)c1OCc1ccccc1 (stereo not drawn) returned Rad51 HR inh inactive, PKD1 inh inactive, Lmaj promast 85, CHOP inh inactive, Wee1 degr inh inactive and Arbovirus inh inactive.
For O=C(c1ccc(Cl)c([N+](=O)[O-])c1)N(c1ccccn1)c1ccccn1 the results were Rad51 HR inh inactive, PKD1 inh inactive, Lmaj promast 70.3, CHOP inh inactive, Wee1 degr inh inactive and Arbovirus inh inactive.
Cc1cc(N2CCN(C)CC2)nc2ccc(NC(=S)N3CCN(c4ccccn4)CC3)cc12 was read as Rad51 HR inh inactive, PKD1 inh inactive, Lmaj promast 95, CHOP inh inactive, Wee1 degr inh inactive and Arbovirus inh inactive.
Screening C1CCN(CCCNC2C3CC4CC(C3)CC2C4)C1 (stereo not drawn) returned Rad51 HR inh inactive, PKD1 inh inactive, Lmaj promast inactive, CHOP inh inactive, Wee1 degr inh inactive and Arbovirus inh inactive.
CC(NCC1(N2CCOCC2)CCCCC1)C(=O)Nc1ccc(Cl)cc1Cl (stereo not drawn) was read as Rad51 HR inh inactive, PKD1 inh inactive, Lmaj promast inactive, CHOP inh inactive, Wee1 degr inh inactive and Arbovirus inh inactive.
For O=C(NNC(=O)c1cc(-c2ccccc2)nc2ccccc12)Nc1cccc(Cl)c1 the results were Rad51 HR inh inactive, PKD1 inh inactive, Lmaj promast 99, CHOP inh inactive, Wee1 degr inh inactive and Arbovirus inh inactive.
`CC(C)N1C/C(=C/c2ccsc2)C(=O)/C(=C/c2ccsc2)C1` gave Rad51 HR inh inactive, PKD1 inh inactive, Lmaj promast 100, CHOP inh inactive, Wee1 degr inh inactive and Arbovirus inh inactive.
`CCOCCCN(Cc1cc2cc(C)cc(C)c2[nH]c1=O)C(=O)N(CC)CC` gave Rad51 HR inh inactive, PKD1 inh inactive, Lmaj promast 58.2, CHOP inh inactive, Wee1 degr inh inactive and Arbovirus inh inactive.
CN(CCc1ccccn1)C(=O)CCC1CCCN(C(=O)NC2CCCCC2)C1 (stereo not drawn) was read as PKD1 inh inactive, Lmaj promast inactive, CHOP inh inactive, Wee1 degr inh inactive and Arbovirus inh inactive.
For CCCOc1ccc(-c2nnc(-c3cccs3)o2)cc1 the results were Rad51 HR inh inactive, PKD1 inh inactive, Lmaj promast inactive, CHOP inh inactive, Wee1 degr inh inactive and Arbovirus inh inactive.
For CC(C)CSC1=NSC2=NC(=O)/C(=C\c3coc4ccccc4c3=O)C(=N)N12 the results were Rad51 HR inh inactive, PKD1 inh inactive, Lmaj promast inactive, CHOP inh inactive, Wee1 degr inh inactive and Arbovirus inh 51.6.
Screening CC(=O)NC(CSC(CC(=O)c1ccco1)c1ccc(C)cc1)C(=O)O (stereo not drawn) returned Rad51 HR inh inactive, PKD1 inh inactive, Lmaj promast inactive, CHOP inh inactive, Wee1 degr inh inactive and Arbovirus inh inactive.
For CC(Cc1ccsc1)NC(=O)CCc1nnc(CCc2ccccc2)o1 (stereo not drawn) the results were PKD1 inh inactive, Lmaj promast inactive, CHOP inh inactive, Wee1 degr inh inactive and Arbovirus inh inactive.
Screening Cc1ccc2nc(NC(=O)Cc3cccs3)sc2c1 returned Rad51 HR inh inactive, PKD1 inh inactive, Lmaj promast inactive, CHOP inh inactive, Wee1 degr inh inactive and Arbovirus inh inactive.
For O=C(NCCSCc1c(F)cccc1Cl)c1ccc(CN2CCOCC2)cc1 the results were PKD1 inh inactive, Lmaj promast 80, CHOP inh inactive, Wee1 degr inh inactive and Arbovirus inh inactive.
CCOC(=O)C1CCN(CCC(=O)Nc2ccc(C)c(C)c2)CC1 was read as Rad51 HR inh inactive, PKD1 inh inactive, Lmaj promast 88.1, CHOP inh inactive, Wee1 degr inh inactive and Arbovirus inh inactive.

Source: PubChem (several laboratories)
